Measurements from ChEMBL document CHEMBL3616436, “Synthesis, cytotoxicity and antimicrobial activity of thiourea derivatives incorporating 3-(trifluoromethyl)phenyl moiety” (Eur J Med Chem, 2015).
In brackets after ≈: the same amount, converted by molar mass. Activity calls are given as the source filed them. The rule behind the calls is not given here.

Experiments:
Staphylococcus aureus [1] = assay: Antimicrobial activity against Staphylococcus aureus NCTC 4163 at 400 ug after 18 hrs by disc-diffusion method; assay type: functional; details: NCTC 4163, 18 h, read-out: IZ
How it was run: (§1)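 Disc diffusion on Mueller-Hinton II agar per CLSI; 9 mm paper discs loaded with 400 µg compound from DMSO solution, dried, placed on agar; growth inhibition zone diameter read after 18 h at 35°C.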

Vaccinia virus = assay: Antiviral activity against Human Vaccinia virus ATCC VR-1549 infected in African green monkey Vero 76 cells assessed as reduction of virus-plaque formation after 3 days by crystal violet staining; assay type: functional, organism-based; details: Orthopoxvirus vaccinia, ATCC VR-1549, Vero, 72 h
Proteus vulgaris = assay: Antimicrobial activity against Proteus vulgaris NCTC 4635 at 400 ug after 18 hrs by disc-diffusion method; assay type: functional; how it was run: as §1
Staphylococcus aureus [2] = assay: Antimicrobial activity against Staphylococcus aureus ATCC 6538 after 18 hrs by twofold serial microdilution method; assay type: functional; details: ATCC 6538, 18 h
[3] = tested on: Staphylococcus epidermidis; assay: Antimicrobial activity against hospital methicillin-resistant Staphylococcus epidermidis 76/04 after 18 hrs by twofold serial microdilution method; assay type: functional; details: 76/04, 18 h
How it was run: (§2)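 Twofold serial microdilution in Mueller-Hinton broth. Compound stock was made in DMSO and diluted in sterile water. Tested range was 0.125–512 µg/mL. Final inoculum was 10^5 CFU/mL. Plates were incubated 18 h at 35 °C. MIC is the lowest concentration preventing visible growth.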

[4] = tested on: Staphylococcus epidermidis; assay: Ratio of ciprofloxacin MIC to compound MIC for hospital methicillin-resistant Staphylococcus epidermidis 63/04 after 18 hrs by twofold serial microdilution method; assay type: functional
How it was run: (§3)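 Ratio of MICs for ciprofloxacin and test agent, each from twofold serial broth microdilution in Mueller-Hinton broth following CLSI guidelines. DMSO stock was diluted in sterile water to 0.125–512 µg/mL, with a final inoculum of 10^5 CFU/mL.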

Staphylococcus aureus [5] = assay: Ratio of ciprofloxacin MIC to compound MIC for hospital methicillin-resistant Staphylococcus aureus 79/05 after 18 hrs by twofold serial microdilution method; assay type: functional; how it was run: as §3
[6] = Cytotoxicity against bovine MDBK cells assessed as cell viability after 48 to 96 hrs by MTT assay; assay type: cell-based, Bos taurus; details: cattle
[7] = tested on: Staphylococcus epidermidis; assay: Antimicrobial activity against hospital methicillin-resistant Staphylococcus epidermidis 151/04 after 18 hrs by twofold serial microdilution method; assay type: functional; details: 151/04, 18 h; how it was run: as §2
[8] = tested on: Mammalian orthoreovirus 1; assay: Antiviral activity against Reovirus type-1 ATCC VR-214 infected in BHK cells assessed as protection against virus-induced cytopathogenicity after 3 to 4 days by MTT assay; assay type: functional, cell-based; details: Mammalian orthoreovirus 1, ATCC VR-214, BHK
How it was run: (§4)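 Cells seeded in 96-well plates (BHK 5x10^4, MDBK 3x10^4 cells/well), grown overnight to confluence, infected at m.o.i. 0.01 (BHK for Reo-1, MDBK for BVDV); serial compound dilutions in maintenance medium with 0.5% inactivated FBS added after 1 h; viability by MTT after 3–4 days at 37°C; EC50 for 50% protection by linear regression.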

[9] = Cytotoxicity against African green monkey Vero 76 cells assessed as cell viability after 48 to 96 hrs by crystal violet staining; assay type: cell-based; details: chlorocebus sabaeus
Staphylococcus aureus [10] = assay: Antimicrobial activity against hospital methicillin-resistant Staphylococcus aureus 80/05 after 18 hrs by twofold serial microdilution method; assay type: functional; details: 80/05, 18 h; how it was run: as §2
[11] = tested on: Staphylococcus epidermidis; assay: Ratio of ciprofloxacin MIC to compound MIC for hospital methicillin-resistant Staphylococcus epidermidis 24/04 after 18 hrs by twofold serial microdilution method; assay type: functional
[12] = Antiviral activity against Bovine viral diarrhea virus 1-NADL ATCC VR-534 infected in MDBK cells assessed as protection against virus-induced cytopathogenicity after 3 to 4 days by MTT assay; assay type: functional, cell-based; details: Bovine viral diarrhea virus isolates and strains, ATCC VR-534, MDBK; how it was run: as §4
Staphylococcus aureus [13] = assay: Ratio of ciprofloxacin MIC to compound MIC for hospital methicillin-resistant Staphylococcus aureus 522/11 after 18 hrs by twofold serial microdilution method; assay type: functional; how it was run: as §3
Enterococcus faecalis = assay: Antimicrobial activity against Enterococcus faecalis ATCC 29212 at 400 ug after 18 hrs by disc-diffusion method; assay type: functional; details: for zone of inhibition at 400 µg/disc: ATCC 29212, 18 h, read-out: IZ; how it was run: as §1
[14] = tested on: Staphylococcus epidermidis; assay: Antimicrobial activity against Staphylococcus epidermidis ATCC 12228 after 18 hrs by twofold serial microdilution method; assay type: functional; details: ATCC 12228, 18 h
[15] = tested on: Staphylococcus epidermidis; assay: Antimicrobial activity against hospital methicillin-resistant Staphylococcus epidermidis 24/04 after 18 hrs by twofold serial microdilution method; assay type: functional; details: 24/04, 18 h; how it was run: as §2
Coxsackievirus B5 = assay: Antiviral activity against Human coxsackievirus B5 ATCC VR-29 infected in African green monkey Vero 76 cells assessed as reduction of virus-plaque formation after 3 days by crystal violet staining; assay type: functional, organism-based; details: Enterovirus B, ATCC VR-29, Vero, 72 h
How it was run: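 Plaque reduction: Vero-76 at 2x10^5 cells/well grown to confluent monolayers, infected 2 h at 50–100 PFU/well; after removing unadsorbed virus, overlay of D-MEM, 1% inactivated FBS, 0.75% methylcellulose with or without serial compound dilutions; 3 days at 37°C, fixed and stained with crystal violet in 50% ethanol, plaques counted; EC50 by linear regression.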

[16] = tested on: Staphylococcus epidermidis; assay: Antimicrobial activity against hospital methicillin-resistant Staphylococcus epidermidis 63/04 after 18 hrs by twofold serial microdilution method; assay type: functional; details: 63/04, 18 h; how it was run: as §2
Staphylococcus aureus [17] = assay: Antimicrobial activity against Staphylococcus aureus ATCC 29213 at 400 ug after 18 hrs by disc-diffusion method; assay type: functional; details: ATCC 29213, 18 h, read-out: IZ; how it was run: as §1
[18] = tested on: Staphylococcus epidermidis; assay: Ratio of ciprofloxacin MIC to compound MIC for hospital methicillin-resistant Staphylococcus epidermidis 76/04 after 18 hrs by twofold serial microdilution method; assay type: functional; how it was run: as §3
[19] = tested on: Staphylococcus epidermidis; assay: Antimicrobial activity against hospital methicillin-resistant Staphylococcus epidermidis 31/04 after 18 hrs by twofold serial microdilution method; assay type: functional; details: 31/04, 18 h; how it was run: as §2
[20] = tested on: Staphylococcus epidermidis; assay: Ratio of ciprofloxacin MIC to compound MIC for hospital methicillin-resistant Staphylococcus epidermidis […]/[…] after 18 hrs by twofold serial microdilution method; assay type: functional, 16/04
Staphylococcus aureus [21] = assay: Antimicrobial activity against Staphylococcus aureus ATCC 25923 after 18 hrs by twofold serial microdilution method; assay type: functional; details: ATCC 25923, 18 h
Staphylococcus aureus [22] = assay: Ratio of ciprofloxacin MIC to compound MIC for hospital methicillin-resistant Staphylococcus aureus 57/05 after 18 hrs by twofold serial microdilution method; assay type: functional; how it was run: as §3
Staphylococcus aureus [23] = assay: Ratio of ciprofloxacin MIC to compound MIC for hospital methicillin-resistant Staphylococcus aureus 573/11 after 18 hrs by twofold serial microdilution method; assay type: functional; how it was run: as §3
[24] = tested on: Staphylococcus epidermidis; assay: Antimicrobial activity against hospital methicillin-resistant Staphylococcus epidermidis 62/04 after 18 hrs by twofold serial microdilution method; assay type: functional; details: 62/04, 18 h; how it was run: as §2
Bacillus subtilis = assay: Antimicrobial activity against Bacillus subtilis ATCC 6633 at 400 ug after 18 hrs by disc-diffusion method; assay type: functional; details: ATCC 6633, 18 h, read-out: IZ; how it was run: as §1
[25] = tested on: Staphylococcus epidermidis; assay: Antimicrobial activity against hospital methicillin-resistant Staphylococcus epidermidis 23/04 after 18 hrs by twofold serial microdilution method; assay type: functional; details: 23/04, 18 h; how it was run: as §2
[26] = tested on: Staphylococcus epidermidis; assay: Antimicrobial activity against Staphylococcus epidermidis ATCC 35984 at 400 ug after 18 hrs by disc-diffusion method; assay type: functional; details: for zone of inhibition at 400 µg/disc: ATCC 35984, 18 h, read-out: IZ; how it was run: as §1

Structure (SMILES)	zone of inhibition at 400 µg/disc (Staphylococcus aureus [1]) [mm]	EC50 (Vaccinia virus) [µM]	MIC (Staphylococcus aureus [2]) [µg/mL]	MIC [3] [µg/mL]	Ratio [4]	Ratio (Staphylococcus aureus [5])	CC50 [6] [µM]	MIC [7] [µg/mL]	EC50 [8] [µM]	CC50 [9] [µM]	MIC (Staphylococcus aureus [10]) [µg/mL]	Ratio [11]	EC50 [12] [µM]	Ratio (Staphylococcus aureus [13])	MIC [14] [µg/mL]	MIC [15] [µg/mL]	EC50 (Coxsackievirus B5) [µM]	MIC [16] [µg/mL]	zone of inhibition at 400 µg/disc (Staphylococcus aureus [17]) [mm]	Ratio [18]	also measured
Fc1cccc(NC(=S)Nc2cccc(C(F)(F)F)c2)c1	20	> 20	4 (≈ 12.7 µM)	16 (≈ 50.9 µM)	128	128	10	16 (≈ 50.9 µM)	> 9.4	20	8 (≈ 25.5 µM)	128	> 10	128	8 (≈ 25.5 µM)	8 (≈ 25.5 µM)	> 20	16 (≈ 50.9 µM)	21	128	inhibition zone (IZ) (Proteus vulgaris): inactive; zone of inhibition at 400 µg/disc (Enterococcus faecalis): 14 mm; MIC [19]: 8 µg/mL (≈ 25.5 µM); Ratio [20]: 128; MIC (Staphylococcus aureus [21]): 4 µg/mL (≈ 12.7 µM); Ratio (Staphylococcus aureus [22]): 128; Ratio (Staphylococcus aureus [23]): 128; MIC [24]: 8 µg/mL (≈ 25.5 µM); zone of inhibition at 400 µg/disc (Bacillus subtilis): 20 mm; MIC [25]: 8 µg/mL (≈ 25.5 µM); zone of inhibition at 400 µg/disc [26]: 19 mm
FC(F)(F)c1cccc(NC(=S)Nc2ccc(Cl)cc2)c1	12	> 11	8 (≈ 24.2 µM)	8 (≈ 24.2 µM)	128	128	17	8 (≈ 24.2 µM)	> 10	11	16 (≈ 48.4 µM)	128	> 17	128	8 (≈ 24.2 µM)	16 (≈ 48.4 µM)	> 11	16 (≈ 48.4 µM)	12	128	inhibition zone (IZ) (Proteus vulgaris): inactive; inhibition zone (IZ) (Enterococcus faecalis): inactive; MIC [19]: 16 µg/mL (≈ 48.4 µM); Ratio [20]: 128; MIC (Staphylococcus aureus [21]): 8 µg/mL (≈ 24.2 µM); Ratio (Staphylococcus aureus [22]): 128; Ratio (Staphylococcus aureus [23]): 128; MIC [24]: 16 µg/mL (≈ 48.4 µM); zone of inhibition at 400 µg/disc (Bacillus subtilis): 12 mm; MIC [25]: 16 µg/mL (≈ 48.4 µM); inhibition zone (IZ) [26]: inactive
FC(F)(F)c1cccc(NC(=S)Nc2cccc(Br)c2)c1	28	> 14	1 (≈ 2.67 µM)	1 (≈ 2.67 µM)	128	128	10	2 (≈ 5.33 µM)	> 10	14	0.5 (≈ 1.33 µM)	128	> 10	128	2 (≈ 5.33 µM)	4 (≈ 10.7 µM)	> 14	1 (≈ 2.67 µM)	29	128	zone of inhibition at 400 µg/disc (Proteus vulgaris; NCTC 4635, 18 h, read-out: IZ): 12 mm; zone of inhibition at 400 µg/disc (Enterococcus faecalis): 18 mm; MIC [19]: 2 µg/mL (≈ 5.33 µM); Ratio [20]: 128; MIC (Staphylococcus aureus [21]): 1 µg/mL (≈ 2.67 µM); Ratio (Staphylococcus aureus [22]): 128; Ratio (Staphylococcus aureus [23]): 128; MIC [24]: 1 µg/mL (≈ 2.67 µM); zone of inhibition at 400 µg/disc (Bacillus subtilis): 26 mm; MIC [25]: 2 µg/mL (≈ 5.33 µM); zone of inhibition at 400 µg/disc [26]: 27 mm
FC(F)(F)c1cccc(NC(=S)NCCc2ccccc2)c1	15	> 46	8 (≈ 24.7 µM)	8 (≈ 24.7 µM)	128	128	48	16 (≈ 49.3 µM)	> 29	46	8 (≈ 24.7 µM)	128	> 48	128	16 (≈ 49.3 µM)	16 (≈ 49.3 µM)	> 46	8 (≈ 24.7 µM)	15	128	inhibition zone (IZ) (Proteus vulgaris): inactive; inhibition zone (IZ) (Enterococcus faecalis): inactive; MIC [19]: 16 µg/mL (≈ 49.3 µM); Ratio [20]: 128; MIC (Staphylococcus aureus [21]): 8 µg/mL (≈ 24.7 µM); Ratio (Staphylococcus aureus [22]): 128; Ratio (Staphylococcus aureus [23]): 128; MIC [24]: 8 µg/mL (≈ 24.7 µM); zone of inhibition at 400 µg/disc (Bacillus subtilis): 16 mm; MIC [25]: 8 µg/mL (≈ 24.7 µM); zone of inhibition at 400 µg/disc [26]: 17 mm
